Assay results from ChEMBL document CHEMBL3414481, “Discovery of highly selective brain-penetrant vasopressin 1a antagonists for the potential treatment of autism via a chemogenomic and scaffold hopping approach” (J Med Chem, 2015).
In brackets after ≈: the same amount, converted by molar mass.

Key:
Vasopressin V1a receptor [1] = molecular target: T1, Vasopressin V1a receptor (Homo sapiens, UniProt P37288); test: Displacement of [3H]-vasopressin from human vasopressin 1a receptor expressed in HEK293 cell membranes after 1 hr by scintillation proximity assay
Procedure, shortened: (§1)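 Radioligand competition binding; affinity reported as Ki.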
Target sequence in this assay (P37288 whole entry): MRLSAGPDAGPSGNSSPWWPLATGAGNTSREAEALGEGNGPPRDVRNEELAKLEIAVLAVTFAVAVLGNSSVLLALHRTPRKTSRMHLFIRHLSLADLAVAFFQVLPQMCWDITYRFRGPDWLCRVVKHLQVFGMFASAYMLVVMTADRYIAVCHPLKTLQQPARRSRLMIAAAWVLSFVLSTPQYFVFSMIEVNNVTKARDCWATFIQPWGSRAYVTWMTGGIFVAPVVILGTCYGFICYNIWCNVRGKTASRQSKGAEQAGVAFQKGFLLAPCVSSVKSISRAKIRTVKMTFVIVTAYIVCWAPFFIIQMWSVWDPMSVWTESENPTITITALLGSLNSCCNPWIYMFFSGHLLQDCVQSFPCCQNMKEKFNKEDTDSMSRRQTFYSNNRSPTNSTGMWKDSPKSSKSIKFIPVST

Vasopressin V1a receptor [2] = molecular target: T1, Vasopressin V1a receptor; test: Antagonist activity at human vasopressin 1a receptor expressed in CHO cells assessed as inhibition of vasopressin-induced calcium flux preincubated for 20 mins followed by vasopressin induction measured for 5 mins by FLIPR assay; type: functional, cell-based
Procedure, shortened: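 Functional antagonist calcium-flux read-out; value reported as apparent affinity (Kb).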
Target sequence in this assay (P37288 whole entry, looked up): as the sequence (P37288 whole entry) above

Vasopressin V1a receptor [3] = molecular target: Vasopressin V1a receptor (Mus musculus, UniProt Q62463); test: Displacement of [3H]-vasopressin from mouse vasopressin 1a receptor expressed in HEK293 cell membranes after 1 hr by scintillation proximity assay; procedure, shortened: as §1
Chain of Vasopressin V1a receptor (Mus musculus, UniProt Q62463) (Q62463 whole entry): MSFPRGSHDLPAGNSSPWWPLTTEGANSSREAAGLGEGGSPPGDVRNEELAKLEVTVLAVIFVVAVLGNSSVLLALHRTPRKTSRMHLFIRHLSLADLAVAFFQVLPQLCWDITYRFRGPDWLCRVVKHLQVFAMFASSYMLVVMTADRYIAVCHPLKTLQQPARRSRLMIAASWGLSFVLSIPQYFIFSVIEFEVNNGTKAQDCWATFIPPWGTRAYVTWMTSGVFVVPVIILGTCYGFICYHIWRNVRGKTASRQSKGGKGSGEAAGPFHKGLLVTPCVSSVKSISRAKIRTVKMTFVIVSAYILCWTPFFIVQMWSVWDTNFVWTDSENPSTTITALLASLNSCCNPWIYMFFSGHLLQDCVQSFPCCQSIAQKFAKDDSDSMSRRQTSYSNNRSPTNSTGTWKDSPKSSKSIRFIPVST

Homo sapiens [4] = organism: Homo sapiens; test: Selectivity ratio of Ki for human vasopressin V2 receptor to Ki for human vasopressin 1a receptor
Procedure, shortened: (§2)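 Ratio of the Ki at hV2 or hOTR to the hV1a Ki. Each Ki came from a radioligand competition binding assay.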

Homo sapiens [5] = organism: Homo sapiens; test: Selectivity ratio of Ki for human oxytocin receptor to Ki for human vasopressin 1a receptor; procedure, shortened: as §2
[6] = Solubility of the compound in phosphate buffer at pH 6.5 incubated for 1 hr with stirring followed by 2 hrs of shaking by Lysa assay; type: physicochemical
[7] = Activity at human P-gp assessed as drug transport; type: ADME
[8] = Ratio of drug level in brain to plasma in mouse at 10 mg/kg, po; type: ADME, organism-based; set-up: dose 10 mg/kg, route oral; details: read-out: BPR
[9] = Volume of distribution at steady state in mouse at 2 mg/kg, iv; type: ADME, organism-based; set-up: dose 2 mg/kg, route intravenous; details: in vivo, read-out: Vdss
[10] = Clearance in mouse at 2 mg/kg, iv; type: ADME, organism-based; set-up: dose 2 mg/kg, route intravenous; details: in vivo
Vasopressin V1b receptor = molecular target: T2, Vasopressin V1b receptor (Homo sapiens, UniProt P47901); test: Displacement of [3H]-vasopressin from human vasopressin 1b receptor after 1 hr by scintillation proximity assay
T2 sequence (P47901 whole entry): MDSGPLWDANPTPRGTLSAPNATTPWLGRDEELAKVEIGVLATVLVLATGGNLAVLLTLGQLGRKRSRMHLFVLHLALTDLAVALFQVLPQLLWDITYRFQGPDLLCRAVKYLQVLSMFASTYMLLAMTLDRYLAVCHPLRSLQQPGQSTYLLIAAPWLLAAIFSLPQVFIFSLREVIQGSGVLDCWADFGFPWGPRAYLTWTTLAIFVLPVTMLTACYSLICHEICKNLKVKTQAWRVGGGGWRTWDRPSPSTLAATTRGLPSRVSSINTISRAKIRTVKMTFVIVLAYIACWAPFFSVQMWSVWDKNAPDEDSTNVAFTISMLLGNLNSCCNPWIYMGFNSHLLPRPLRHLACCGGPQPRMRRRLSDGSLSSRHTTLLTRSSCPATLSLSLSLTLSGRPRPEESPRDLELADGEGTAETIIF

Vasopressin V2 receptor = Vasopressin V2 receptor (Homo sapiens, UniProt P30518); test: Displacement of [3H]-vasopressin from human vasopressin V2 receptor expressed in HEK293 cell membranes after 1 hr by scintillation proximity assay
Chain of Vasopressin V2 receptor (P30518 whole entry): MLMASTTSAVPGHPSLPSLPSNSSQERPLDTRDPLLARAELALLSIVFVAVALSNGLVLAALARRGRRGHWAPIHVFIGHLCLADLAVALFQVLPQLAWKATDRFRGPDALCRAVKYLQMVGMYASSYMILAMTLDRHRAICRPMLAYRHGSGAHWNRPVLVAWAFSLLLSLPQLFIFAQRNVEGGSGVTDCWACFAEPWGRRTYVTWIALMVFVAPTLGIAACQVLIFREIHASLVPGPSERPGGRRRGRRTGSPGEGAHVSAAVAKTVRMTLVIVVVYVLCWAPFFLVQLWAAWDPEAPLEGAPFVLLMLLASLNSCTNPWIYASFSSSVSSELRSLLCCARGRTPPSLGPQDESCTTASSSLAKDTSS

Oxytocin receptor = molecular target: T3, Oxytocin receptor (Homo sapiens, UniProt P30559); test: Displacement of [3H]-oxytocin from human oxytocin receptor expressed in HEK cell membranes after 1 hr by scintillation proximity assay; set-up: species or system HEK293
T3 sequence (P30559 whole entry): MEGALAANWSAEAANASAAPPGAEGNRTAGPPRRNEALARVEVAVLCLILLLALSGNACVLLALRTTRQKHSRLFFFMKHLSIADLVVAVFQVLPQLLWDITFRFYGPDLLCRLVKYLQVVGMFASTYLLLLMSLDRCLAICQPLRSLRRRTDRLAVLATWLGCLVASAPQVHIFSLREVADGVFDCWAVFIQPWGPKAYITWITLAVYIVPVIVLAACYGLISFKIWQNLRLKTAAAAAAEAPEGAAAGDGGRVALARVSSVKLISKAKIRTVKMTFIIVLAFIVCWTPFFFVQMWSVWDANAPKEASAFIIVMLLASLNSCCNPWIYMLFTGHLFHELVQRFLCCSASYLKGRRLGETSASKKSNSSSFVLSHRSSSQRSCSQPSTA

[11] = Octanol-buffer partition co-efficient, log D of the compound after 24 hrs by high-throughput shake-flask method; type: physicochemical
Mus musculus [12] = test: Inhibition of arginine vasopressin-induced scratching in icv dosed NMRI mouse administered 5 mins prior to arginine vasopressin challenge measured for 5 mins; type: functional, organism-based
Procedure, shortened: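 Mice received the compound i.c.v. at three doses or vehicle before centrally given AVP. AVP-induced scratching was scored and expressed as % of maximal response.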

Mus musculus [13] = test: Inhibition of arginine vasopressin-induced scratching in ip dosed NMRI mouse administered 30 mins prior to arginine vasopressin challenge measured for 5 mins; type: functional, organism-based
Procedure, shortened: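 Mice received the compound i.p. at 0.3, 1, 3, 10 or 30 mg/kg or vehicle before centrally given AVP. AVP-induced scratching was scored and expressed as % of maximal response.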

| Ki (Vasopressin V1a receptor [1]; read-out: Ki) [µM] | Kb (Vasopressin V1a receptor [2]) [µM] | Ki (Vasopressin V1a receptor [3]; read-out: Ki) [µM] | Compound | solubility at 3 h [6] [mg/mL] | further results |
| --- | --- | --- | --- | --- | --- |
| 0.009 | 0.0042 | 2.98 | O=C(c1c[nH]c2cc(Cl)ccc12)N1CCC2(CC1)OCc1ccncc12 | – | – |
| 0.024 | 0.011 | 5.89 | O=C(c1c[nH]c2cc(Cl)ccc12)N1CCC2(CC1)c1ccccc1CS2(=O)=O | – | – |
| – | – | – | COc1ccccc1C(=O)N1CCC(O)(Cc2ccccc2)CC1 | – | Ki (Vasopressin V1a receptor [1]; hek293): Not Active |
| – | 0.038 | – | O=C1Nc2ccccc2C2(CCN(C(=O)c3c[nH]c4cc(Cl)ccc34)CC2)O1 | – | Ki (Vasopressin V1a receptor [3]; hek293): Not Active |
| 0.016 | 0.072 | – | O=C(c1c[nH]c2cc(Cl)ccc12)N1CCC2(CC1)COc1ccccc12 | – | Ki (Vasopressin V1a receptor [3]; hek293): Not Active |
| 2.83 | – | – | CCOc1ccc2ccccc2c1C(=O)N1CCC(O)(Cc2ccccc2)CC1 | – | Ki (Vasopressin V1b receptor; read-out: Ki): 12 µM |
| 0.005 | 0.005 | – | O=C1OC2(CCN(C(=O)c3c[nH]c4cc(Cl)ccc34)CC2)c2ccccc21 | – | Ki (Vasopressin V1a receptor [3]; hek293): Not Active |
| 0.118 | 0.193 | 1.97 | O=C(c1c[nH]c2cc(Cl)ccc12)N1CCN(c2ccccc2Cl)CC1 | – | – |
| 0.005 | 0.0018 | 1.02 | O=C(c1c[nH]c2cc(Cl)ccc12)N1CCC2(CC1)OCc1cccnc12 | – | – |
| 0.004 | 0.0029 | 1.01 | O=C(c1c[nH]c2cc(Cl)ccc12)N1CCC2(CC1)OCc1ccccc12 | 0.004 (≈ 10.9 µM) | Ki (Vasopressin V2 receptor): > 27 µM; Ki (Oxytocin receptor; read-out: Ki): 7.52 µM; Ratio Ki (Homo sapiens [4]): > 6750; Ratio Ki (Homo sapiens [5]): 1880; Activity [7]: Not Active; logD at 24 h [11]: 3.7 |
| – | 0.02 | 5.89 | O=C(c1c[nH]c2cc(Cl)ccc12)N1CCC2(CC1)CNc1ccccc12 | – | – |
| 0.023 | 0.043 | 1.49 | O=C(c1c[nH]c2cc(Cl)ccc12)N1CCC(c2ccccc2)CC1 | – | – |
| 6.62 | – | – | O=C(c1cccc2ccccc12)N1CCC(O)(Cc2ccccc2)CC1 | – | – |
| 0.004 | 0.0033 | 0.011 | CN1CCC(n2cc(C(=O)N3CCC4(CC3)OCc3ccccc34)c3ccc(Cl)cc32)CC1 | 0.012 (≈ 25.9 µM) | Ratio Ki (Homo sapiens [4]): > 6750; Ratio Ki (Homo sapiens [5]): 1200; Activity [7]: Not Active; Kp [8]: 1; Vd [9]: 7.2 L/kg; clearance [10]: 3.12 L/h/kg |
| 0.008 | 0.014 | 2.39 | O=C(c1c[nH]c2cc(Cl)ccc12)N1CCC(n2c(=O)[nH]c3ccccc32)CC1 | – | – |
| 0.032 | – | 6.62 | O=C(c1c[nH]c2ccccc12)N1CCC2(CC1)OCc1ccccc12 | 0.017 (≈ 51.1 µM) | logD at 24 h [11]: > 3 |
| 3.9 | – | – | Cc1c(C(=O)N2CCC(O)(Cc3ccccc3)CC2)c2ccccc2n1C(=O)c1ccccc1 | – | – |
| 0.039 | 0.0078 | 4.82 | O=C(c1c[nH]c2cc(Cl)ccc12)N1CCC2(CC1)OCc1ncccc12 | – | – |
| 4.99 | – | – | Cc1c(C(=O)N2CCC(O)(Cc3ccccc3)CC2)c2ccccc2n1S(=O)(=O)c1ccccc1 | – | – |
| 0.081 | – | – | CCOc1ccc2ccccc2c1C(=O)N1CCC2(CC1)OCc1ccccc12 | – | Ki (Vasopressin V1b receptor): Not Active |

| Compound | Ki (Vasopressin V1a receptor [1]; read-out: Ki) [µM] | Kb (Vasopressin V1a receptor [2]) [µM] | Ki (Vasopressin V1a receptor [3]; read-out: Ki) [µM] | solubility at 3 h [6] [mg/mL] | further results |
| --- | --- | --- | --- | --- | --- |
| O=C(c1cn(C[C@@H]2CCCN2)c2cc(Cl)ccc12)N1CCC2(CC1)OCc1ccccc12 | 0.0014 | 0.0014 | 0.125 | 0.108 (≈ 240 µM) | Ratio Ki (Homo sapiens [4]): > 19300; Ratio Ki (Homo sapiens [5]): 1510; Activity [7]: Active; Kp [8]: 0.05; Vd [9]: 6.8 L/kg; clearance [10]: 1.92 L/h/kg |
| Cc1c(C(=O)N2CCC(O)(Cc3ccccc3)CC2)c2ccccc2n1Cc1ccccc1 | 0.295 | – | – | – | – |
| CN(C)C(=O)Cn1cc(C(=O)N2CCC3(CC2)OCc2ccccc23)c2ccc(Cl)cc21 | – | 0.0001 | 0.014 | 0.056 (≈ 124 µM) | Activity [7]: Active; Kp [8]: 0.05; Vd [9]: 1.2 L/kg; clearance [10]: 2.4 L/h/kg |
| Cc1c(C(=O)N2CCC3(CC2)OCc2ccccc23)c2ccccc2n1Cc1ccccc1 | 0.002 | 0.0036 | 0.21 | < 0.001 | Ki (Vasopressin V2 receptor): 9.31 µM; Ki (Oxytocin receptor; hek293): Not Active; logD at 24 h [11]: > 3 |
| CN1CCN(C(=O)Cn2cc(C(=O)N3CCC4(CC3)OCc3ccccc34)c3ccc(Cl)cc32)CC1 | 0.001 | 0.0002 | 0.041 | 0.193 (≈ 381 µM) | Ratio Ki (Homo sapiens [4]): > 60000; Ratio Ki (Homo sapiens [5]): 9160; Kp [8]: 0.07; Vd [9]: 1.5 L/kg; clearance [10]: 2.34 L/h/kg; inhibition (Mus musculus [12]): Dose-dependent effect |
| CN(C)CCn1cc(C(=O)N2CCC3(CC2)OCc2ccccc23)c2ccc(Cl)cc21 [RO-5028442] | – | 0.0026 | 0.039 | 0.205 (≈ 468 µM) | Ratio Ki (Homo sapiens [4]): > 30000; Ratio Ki (Homo sapiens [5]): 9890; Activity [7]: Not Active; Kp [8]: 1.4; Vd [9]: 5.8 L/kg; clearance [10]: 5.46 L/h/kg |
| CN(C)CCNC(=O)Cn1cc(C(=O)N2CCC3(CC2)OCc2ccccc23)c2ccc(Cl)cc21 | 0.002 | 0.0007 | 0.177 | > 0.65 | Ratio Ki (Homo sapiens [4]): 11800; Ratio Ki (Homo sapiens [5]): 5690; Activity [7]: Active; Kp [8]: 0.1; Vd [9]: 4.9 L/kg; clearance [10]: 0.84 L/h/kg; inhibition (Mus musculus [13]): Dose-dependent effect |
| CN1CCC[C@H]1Cn1cc(C(=O)N2CCC3(CC2)OCc2ccccc23)c2ccc(Cl)cc21 | 0.001 | 0.0005 | 0.013 | 0.14 (≈ 302 µM) | Ratio Ki (Homo sapiens [4]): 6070; Ratio Ki (Homo sapiens [5]): 1980; Activity [7]: Not Active; Kp [8]: 2; Vd [9]: 2.6 L/kg; clearance [10]: 4.02 L/h/kg |
